# Laboratory results published in ChEMBL document CHEMBL1141003, “Carbon analogs of antifungal dioxane-triazole derivatives: synthesis and in vitro activities” (Bioorg Med Chem Lett, 2008).
# Experiments:
# Candida albicans [1] = assay: Antimicrobial activity against Candida albicans ATCC 24433 by broth microdilution method; format: functional
# Outline: (§1)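 MICs were determined by NCCLS-guideline broth microdilution in RPMI1640 medium at 35 °C against Candida strains.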
# Candida albicans [2] = assay: Antimicrobial activity against Candida albicans SANK 51486 by broth microdilution method; format: functional; outline: as §1
# Candida albicans [3] = assay: Antimicrobial activity against Candida albicans TIMM 3164 by broth microdilution method; format: functional; outline: as §1
# Candida albicans [4] = assay: Antimicrobial activity against Candida albicans ATCC 64550 by broth microdilution method; format: functional; outline: as §1
# Candida parapsilosis = assay: Antimicrobial activity against Candida parapsilosis ATCC 90018 by broth microdilution method; format: functional; details: Lodderomyces parapsilosis; outline: as §1
# Nakaseomyces glabratus = assay: Antimicrobial activity against Candida glabrata ATCC 90030 by broth microdilution method; format: functional; outline: as §1
# Pichia kudriavzevii = assay: Antimicrobial activity against Candida krusei ATCC 6258 by broth microdilution method; format: functional; outline: as §1
# Candida tropicalis = assay: Antimicrobial activity against Candida tropicalis ATCC 750 by broth microdilution method; format: functional; outline: as §1
# Cryptococcus neoformans = assay: Antimicrobial activity against Cryptococcus neoformans TIMM 1855 by broth microdilution method; format: functional
# Outline: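 NCCLS broth microdilution MIC determination at 35 °C for Cryptococcus neoformans.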
# Aspergillus fumigatus [5] = assay: Antimicrobial activity against Aspergillus fumigatus SANK 10569 by broth microdilution method; format: functional
# Outline: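 Broth microdilution following NCCLS guidelines. Aspergillus strains incubated at 30 °C in RPMI1640 medium. The MIC was read as the endpoint.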
# Aspergillus flavus = assay: Antimicrobial activity against Aspergillus flavus SANK 18497 by broth microdilution method
# Aspergillus fumigatus [6] = assay: Antimicrobial activity against Aspergillus fumigatus ATCC 26430 by broth microdilution method
# Candida albicans [7] = assay: Antimicrobial activity against Candida albicans 427 infected ddY mouse assessed as survival rate at 20 mg/kg, po administered after 1 hr, 4 hrs, 24 hrs of infection; format: functional
# Outline: (§2)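 ddY mice (n = 10) infected systemically by intravenous injection of C. albicans 427, 5.5 × 10⁶ CFU/mouse. Treatment 20 mg/kg/administration, given 1, 4 and 24 h after infection, orally or ip as per line. Survival recorded 21 days after administration.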
# Candida albicans [8] = assay: Antimicrobial activity against Candida albicans 427 infected ddY mouse assessed as survival at 20 mg/kg, po administered after 1 hr, 4 hrs, 24 hrs of infection; format: functional; outline: as §2
# Candida albicans [9] = assay: Antimicrobial activity against Candida albicans 427 infected ddY mouse assessed as survival at 20 mg/kg, ip administered after 1 hr, 4 hrs, 24 hrs of infection; format: functional; details: route intraperitoneal; outline: as §2
# Mus musculus = assay: Toxicity in ddY mouse at 500 mg/kg, po once daily for 4 days; details: in vivo, 96 h
SMILES,MIC (Candida albicans [1]),MIC (Candida albicans [2]),MIC (Candida albicans [3]),MIC (Candida albicans [4]),MIC (Candida parapsilosis),MIC (Nakaseomyces glabratus),MIC (Pichia kudriavzevii),MIC (Candida tropicalis),MIC (Cryptococcus neoformans),MIC (Aspergillus fumigatus [5]),MIC (Aspergillus flavus),MIC (Aspergillus fumigatus [6]),Activity (Candida albicans [7]),Survival (Candida albicans [8]),Survival (Candida albicans [9]),Activity (Mus musculus)
C[C@@H](S[C@H]1CO[C@H](/C=C/c2ccc(C(F)(F)F)cc2)OC1)[C@](O)(Cn1cncn1)c1ccc(F)cc1F,0.063 µg/mL,0.016 µg/mL,0.125 µg/mL,2 µg/mL,0.031 µg/mL,1 µg/mL,0.25 µg/mL,0.031 µg/mL,0.016 µg/mL,0.25 µg/mL,1 µg/mL,0.25 µg/mL,–,–,–,–
C[C@@H](C[C@H]1CO[C@H](c2ccc(C(F)(F)F)cc2)OC1)[C@](O)(Cn1cncn1)c1ccc(F)cc1F.O=C(O)C(=O)O,0.016 µg/mL,≤ 0.008 µg/mL,0.016 µg/mL,0.5 µg/mL,0.016 µg/mL,1 µg/mL,0.125 µg/mL,0.125 µg/mL,0.031 µg/mL,0.25 µg/mL,1 µg/mL,0.25 µg/mL,–,–,–,–
CCC(C)n1ncn(-c2ccc(N3CCN(c4ccc(OCC5COC(Cn6cncn6)(c6ccc(Cl)cc6Cl)O5)cc4)CC3)cc2)c1=O (centres undefined) [ITRACONAZOLE],0.125 µg/mL,0.031 µg/mL,0.25 µg/mL,1 µg/mL,0.125 µg/mL,1 µg/mL,0.5 µg/mL,0.5 µg/mL,0.25 µg/mL,0.25 µg/mL,0.5 µg/mL,0.25 µg/mL,–,–,–,–
C[C@@H](S[C@H]1CO[C@H](c2ccc(C(F)(F)F)cc2)OC1)[C@](O)(Cn1cncn1)c1ccc(F)cc1F,0.016 µg/mL,≤ 0.008 µg/mL,0.063 µg/mL,1 µg/mL,0.031 µg/mL,1 µg/mL,0.25 µg/mL,0.5 µg/mL,0.031 µg/mL,1 µg/mL,2 µg/mL,1 µg/mL,–,–,–,–
C[C@@H](C[C@H]1CO[C@H](/C=C/C=C/C=C/c2ccc(C(F)(F)F)cc2)OC1)[C@](O)(Cn1cncn1)c1ccc(F)cc1F.O=C(O)C(=O)O,0.125 µg/mL,0.031 µg/mL,0.125 µg/mL,0.5 µg/mL,0.125 µg/mL,2 µg/mL,0.25 µg/mL,0.25 µg/mL,0.125 µg/mL,0.5 µg/mL,1 µg/mL,0.5 µg/mL,–,–,–,–
C[C@@H](S[C@H]1CO[C@H](/C=C/C=C/c2ccc(C(F)(F)F)cc2)OC1)[C@](O)(Cn1cncn1)c1ccc(F)cc1F.O=C(O)C(=O)O,0.125 µg/mL,0.016 µg/mL,0.125 µg/mL,1 µg/mL,0.063 µg/mL,1 µg/mL,0.25 µg/mL,0.125 µg/mL,0.016 µg/mL,0.25 µg/mL,0.5 µg/mL,0.25 µg/mL,–,–,–,–
OC(Cn1cncn1)(Cn1cncn1)c1ccc(F)cc1F [FLUCONAZOLE],0.5 µg/mL,0.25 µg/mL,> 4 µg/mL,> 4 µg/mL,0.5 µg/mL,> 4 µg/mL,> 4 µg/mL,2 µg/mL,> 4 µg/mL,> 4 µg/mL,> 4 µg/mL,> 4 µg/mL,60%,–,–,–
C[C@@H](C[C@H]1CO[C@H](/C=C/C=C/c2ccc(C(F)(F)F)cc2)OC1)[C@](O)(Cn1cncn1)c1ccc(F)cc1F.O=C(O)C(=O)O,0.016 µg/mL,≤ 0.008 µg/mL,0.016 µg/mL,0.5 µg/mL,0.031 µg/mL,1 µg/mL,0.063 µg/mL,0.125 µg/mL,0.016 µg/mL,0.125 µg/mL,0.5 µg/mL,0.125 µg/mL,–,21 days,21 days,Non-toxic
C[C@@H](S[C@H]1CO[C@H](/C=C/C=C/C=C/c2ccc(C(F)(F)F)cc2)OC1)[C@](O)(Cn1cncn1)c1ccc(F)cc1F.O=C(O)C(=O)O,0.25 µg/mL,0.031 µg/mL,1 µg/mL,> 4 µg/mL,0.25 µg/mL,> 4 µg/mL,1 µg/mL,2 µg/mL,0.5 µg/mL,2 µg/mL,4 µg/mL,2 µg/mL,–,–,–,–
C[C@@H](C[C@H]1CO[C@H](/C=C/c2ccc(C(F)(F)F)cc2)OC1)[C@](O)(Cn1cncn1)c1ccc(F)cc1F.O=C(O)C(=O)O,0.031 µg/mL,≤ 0.008 µg/mL,0.016 µg/mL,1 µg/mL,0.031 µg/mL,1 µg/mL,0.063 µg/mL,0.125 µg/mL,0.016 µg/mL,0.25 µg/mL,0.5 µg/mL,0.25 µg/mL,–,–,–,–
